{"data": "Experimental data gathered from unrelated publications", "observed": "cell growth or viability"}
{"SMILES": "Cc1ccc(NNc2nc3ccc(Br)cc3c(=O)n2-c2ccccc2)cc1", "cell line": "SW480", "technique": "MTT", "time": "48 h", "IC50": "85.4 µM"}
{"SMILES": "O=P1(c2ccccc2)CCCCC1", "cell line": "SW480", "technique": "MTT", "time": "72 h", "IC50": "> 100 µM"}
{"SMILES": "CC1=CC(=O)C(C(C)C)=CC1=O", "cell line": "FR2", "technique": "SRB", "time": "48 h", "IC50": "< 100 µM"}
{"SMILES": "COc1ccc(Nc2ncnc3c2ncn3Cc2ccc(C(=O)Nc3ccccc3N)cc2)cc1", "cell line": "MM1.S", "technique": "MTT", "time": "72 h", "IC50": "15.8 µM"}
{"SMILES": "O=C(NO)Nc1nc2c(Cl)cc(Cl)cc2c(=O)n1-c1ccccc1", "cell line": "SW480", "technique": "MTT", "time": "48 h", "IC50": "> 200 µM"}
{"SMILES": "CS(=O)(=O)CCNCc1ccc(-c2ccc3ncnc(Nc4ccc(OCc5cccc(F)c5)c(Cl)c4)c3c2)o1", "cell line": "NCI-N87", "technique": "ATP luminescence", "IC50": "0.0572 µM"}
{"SMILES": "Nc1ccccc1NC(=O)c1ccc(Cn2cnc3c(Nc4ccc(Br)cc4F)ncnc32)cc1", "cell line": "MM1.S", "technique": "MTT", "time": "72 h", "IC50": "1.47 µM"}
{"SMILES": "Cc1c(C)c2c(c(C)c1O)CCC(C)(COc1ccc(CC3SC(=O)NC3=O)cc1)O2 (centres unmarked)", "cell line": "THLE-2", "technique": "MTT", "IC50": "16.3 µM"}
{"SMILES": "Cc1cc2c(C(N)=O)cccc2n1-c1nc2c(c(NCc3ccccc3)n1)CCCN2", "cell line": "MM1.S", "time": "72 h", "IC50": "0.7 µM"}
{"SMILES": "NNc1nc2ccc(Br)cc2c(=O)n1-c1ccc(Cl)cc1", "cell line": "SW480", "technique": "MTT", "time": "48 h", "IC50": "10.9 µM"}
{"SMILES": "COc1cccc2c1C(=O)c1c(O)c3c(c(O)c1C2=O)C[C@@](O)(C(=O)CO)C[C@@H]3O[C@H]1C[C@H](N)[C@H](O)[C@H](C)O1", "cell line": "SW480", "technique": "MTT", "time": "72 h", "IC50": "0.75 µM"}
{"SMILES": "CN1CCC(NC2CCc3[nH]c4c(C(N)=O)ccc(-c5ccccc5Cl)c4c3C2)CC1 (centres unmarked)", "cell line": "HGC-27", "time": "96 h", "IC50": "0.00961 µM"}
{"SMILES": "COc1cccc2c1C(=O)c1c(O)c3c(c(O)c1C2=O)C[C@@](O)(C(=O)CO)C[C@@H]3O[C@H]1C[C@H](N)[C@H](O)[C@H](C)O1", "cell line": "SW480", "technique": "MTT", "time": "48 h", "IC50": "0.09 µM"}
{"SMILES": "CC(C)C[C@H](NC(=O)[C@@H]1Cc2c(F)c(F)c(c(F)c2F)Sc2ccc(cc2)CC(=O)N[C@@H](C(C)C)C(=O)N1)C(=O)[C@@]1(C)CO1", "cell line": "D283 Med", "IC50": "0.091 µM"}
{"SMILES": "O=P1(C2CCCCC2)CCCCC1", "cell line": "SW480", "technique": "MTT", "time": "72 h", "IC50": "5.1 µM"}
{"SMILES": "CN(C)C(=O)Nc1nc2c(Cl)cc(Cl)cc2c(=O)n1-c1ccccc1", "cell line": "SW480", "technique": "MTT", "time": "48 h", "IC50": "> 200 µM"}
{"SMILES": "O=C(NO)c1ccc(Cn2cnc3c(Nc4ccc(Br)cc4F)ncnc32)cc1", "cell line": "MM1.S", "technique": "MTT", "time": "72 h", "IC50": "1.87 µM"}
{"SMILES": "NNc1nc2ccc(Br)cc2c(=O)n1-c1ccc(F)cc1", "cell line": "SW480", "technique": "MTT", "time": "48 h", "IC50": "14.7 µM"}
{"SMILES": "O=C(NO)c1ccc(Cn2cnc3c(Nc4ccc(Cl)cc4)ncnc32)cc1", "cell line": "MM1.S", "technique": "MTT", "time": "72 h", "IC50": "2.64 µM"}
{"SMILES": "NNc1nc2c(Cl)cc(Cl)cc2c(=O)n1-c1ccccc1", "cell line": "SW480", "technique": "MTT", "time": "48 h", "IC50": "> 200 µM"}
{"SMILES": "C=C1CC[C@@H]2[C@](C)(CO)[C@H](O)CC[C@@]2(C)[C@@H]1C/C=C1/C(=O)OC[C@H]1O", "cell line": "SW480", "technique": "MTT", "time": "48 h", "IC50": "4.48 µM"}
{"SMILES": "O=C(NO)Nc1nc2ccc(Br)cc2c(=O)n1-c1ccccc1", "cell line": "SW480", "technique": "MTT", "time": "48 h", "IC50": "> 200 µM"}
{"SMILES": "Cc1cc(Nc2ncnc3ccc(NC4=NC(C)(C)CO4)cc23)ccc1Oc1ccn2ncnc2c1", "cell line": "NCI-N87", "technique": "ATP luminescence", "IC50": "0.0898 µM"}
